Laboratory results from ChEMBL document CHEMBL1124581, “Synthesis and hypolipidemic and antidiabetogenic activities of beta,beta,beta',beta'-tetrasubstituted, long-chain dioic acids” (J Med Chem, 1989).

Legend:
[1] = target: Enoyl-CoA hydratase (Rattus norvegicus) (UniProt P07896); test: Liver peroxisomal palmitoyl-CoA oxidation activity in rats, at 0.00(w/w) in diet
Procedure, shortened: (§1)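 Hebrew University strain rats, 140–160 g, starved 48 h, then pair-refed for 3 consecutive nights a 15-g meal of high-carbohydrate fat-free powdered diet, with or without analogue mixed into the diet at the stated % (w/w). The morning after the last meal, 10 mCi 3H2O in saline given ip; rats killed 1 h later. Readouts: liver lipid 3H2O incorporation, plasma lipids, peroxisomal enoyl-CoA hydratase, CN-insensitive palmitoyl-CoA oxidation. Mean ± SD, n = 4.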

Rattus norvegicus [2] = organism: Rattus norvegicus; test: Inhibition of lipid synthesis, evaluated by incorporation of 3H20 at 0.30(w/w) into liver saponified fatty acids in rat; type: functional
Rattus norvegicus [3] = organism: Rattus norvegicus; test: Hypolipidemic activity in rats by evaluating the plasma triacylglycerol level at 0.00 (% w/w)in diet; type: functional; procedure, shortened: as §1
Rattus norvegicus [4] = organism: Rattus norvegicus; test: Hypolipidemic activity in rats by evaluating the plasma cholesterol level at 0.30 dose (% w/w) in diet; type: functional; procedure, shortened: as §1
Rattus norvegicus [5] = organism: Rattus norvegicus; test: Hypolipidemic activity in rats by evaluating the plasma cholesterol level at 0.00 dose (% w/w) in diet; type: functional; procedure, shortened: as §1
[6] = target: Enoyl-CoA hydratase (Rattus norvegicus) (UniProt P07896); test: Liver peroxisomal palmitoyl-CoA oxidation activity in rats, at 0.30(w/w) in diet; procedure, shortened: as §1
Rattus norvegicus [7] = organism: Rattus norvegicus; test: Inhibition of lipid synthesis, evaluated by incorporation of 3H20 at 0.30(w/w) into liver cholesterol in rat; type: functional
Rattus norvegicus [8] = organism: Rattus norvegicus; test: Inhibition of lipid synthesis, evaluated by incorporation of 3H20 at 0.00(w/w) into liver saponified fatty acids in rat; type: functional
[9] = target: Enoyl-CoA hydratase (Rattus norvegicus) (UniProt P07896); test: Liver peroxisomal enoyl-CoA hydratase activity in rats, at 0.00(w/w) in diet; procedure, shortened: as §1
Rattus norvegicus [10] = organism: Rattus norvegicus; test: Hypolipidemic activity in rats by evaluating the plasma triacylglycerol level at 0.15 (% w/w)in diet; type: functional; procedure, shortened: as §1
[11] = target: Enoyl-CoA hydratase (Rattus norvegicus) (UniProt P07896); test: Liver peroxisomal palmitoyl-CoA oxidation activity in rats, at 0.15(w/w) in diet; procedure, shortened: as §1
Rattus norvegicus [12] = organism: Rattus norvegicus; test: Hypolipidemic activity in rats by evaluating the plasma triacylglycerol level at 0.30 (% w/w)in diet; type: functional; procedure, shortened: as §1
Rattus norvegicus [13] = organism: Rattus norvegicus; test: Inhibition of lipid synthesis, evaluated by incorporation of 3H20 at 0.15(w/w) into liver cholesterol in rat; type: functional
Rattus norvegicus [14] = organism: Rattus norvegicus; test: Hypolipidemic activity in rats by evaluating the plasma cholesterol level at 0.15 dose (% w/w) in diet; type: functional; procedure, shortened: as §1
Rattus norvegicus [15] = organism: Rattus norvegicus; test: Inhibition of lipid synthesis, evaluated by incorporation of 3H20 at 0.00(w/w) into liver cholesterol in rat; type: functional
Rattus norvegicus [16] = organism: Rattus norvegicus; test: Percent of hypolipidemic activity in rats by evaluating the plasma triacylglycerol level at 0.1%(w/w) in diet for three days; type: functional
Procedure, shortened: (§2)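 Rats treated 3 days with 0.1% (w/w) analogue in diet. Plasma triacylglycerols and cholesterol (mg %) compared with untreated rats (mean ± SD, n = 3).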

Rattus norvegicus [17] = organism: Rattus norvegicus; test: Hypolipidemic activity in rats by evaluating the plasma cholesterol level at 0.1%(w/w) in diet for three days
Rattus norvegicus [18] = test: In vivo percent inhibition of lipid synthesis, by incorporation of 3H20 into liver saponified fatty acids in rat, at 0.1%(w/w) in diet for three days; type: functional; settings: values are per cent of control
Procedure, shortened: (§3)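 Rats fed for 3 consecutive days a carbohydrate-rich fat-free diet containing analogue (0.1% w/w for core-substituted series; 0.25% w/w for chain-length homologues). 10 mCi 3H2O given ip; liver taken 1 h later. 3H2O incorporation into liver saponified fatty acids and 3-β-hydroxysterols is expressed as % of untreated rats (untreated n = 3 or 4, mean ± SD).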

[19] = target: Peroxisomal bifunctional enzyme (Rattus norvegicus) (UniProt P07896); test: Percent of liver peroxisomal enoyl-CoA hydratase activity in rats
Chain of Peroxisomal bifunctional enzyme (Rattus norvegicus) (P07896 whole entry, looked up): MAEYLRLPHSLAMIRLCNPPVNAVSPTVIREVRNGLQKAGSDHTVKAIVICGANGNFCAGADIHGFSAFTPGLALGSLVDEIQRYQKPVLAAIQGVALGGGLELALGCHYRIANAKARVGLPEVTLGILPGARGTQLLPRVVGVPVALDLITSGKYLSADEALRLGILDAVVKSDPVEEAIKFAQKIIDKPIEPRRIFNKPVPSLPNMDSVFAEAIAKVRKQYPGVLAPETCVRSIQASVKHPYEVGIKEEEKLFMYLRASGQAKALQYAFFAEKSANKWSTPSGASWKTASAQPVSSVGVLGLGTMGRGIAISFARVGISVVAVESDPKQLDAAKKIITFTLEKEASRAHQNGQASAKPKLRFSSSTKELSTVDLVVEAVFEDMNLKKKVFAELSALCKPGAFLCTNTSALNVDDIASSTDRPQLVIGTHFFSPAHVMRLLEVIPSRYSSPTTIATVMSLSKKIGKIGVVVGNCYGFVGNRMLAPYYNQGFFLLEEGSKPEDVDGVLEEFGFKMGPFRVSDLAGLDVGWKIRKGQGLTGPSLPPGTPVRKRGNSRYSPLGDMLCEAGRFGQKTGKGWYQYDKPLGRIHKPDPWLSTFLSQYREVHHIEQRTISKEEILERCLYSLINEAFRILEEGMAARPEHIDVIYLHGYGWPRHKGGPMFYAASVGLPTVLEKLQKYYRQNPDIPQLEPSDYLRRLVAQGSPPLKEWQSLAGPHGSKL

Rattus norvegicus [20] = test: In vivo lipid synthesis as percent of nontreated control by incorporation of 3H20 into 3-beta-hydroxysterols in rat, at 0.1%(w/w) in diet for three days
Rattus norvegicus [21] = test: Hypolipidemic activity in rats by evaluating the plasma cholesterol level at a dose of 10 mg/kg for seven days; type: functional
Procedure, shortened: (§4)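 Male Lewis rats, 150–180 g, fed standard chow ad libitum. Compound given orally as a suspension in 1% aqueous tylose; controls received vehicle. Blood taken from the retrobulbar venous plexus 3 h after dosing. Plasma cholesterol and triacylglycerols measured spectrophotometrically with enzymatic kits.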

Rattus norvegicus [22] = test: Hypolipidemic activity in rats by evaluating the plasma triacylglycerol level at a dose of 10 mg/kg for seven days; type: functional; procedure, shortened: as §4
Rattus norvegicus [23] = organism: Rattus norvegicus; test: Percent inhibition of lipid synthesis by incorporation of 3H20 into saponified fatty acids in rat; type: functional; set-up: concentration or dose not given beside the values; procedure, shortened: as §3
ATP-citrate synthase [24] = target: T1, ATP-citrate synthase (Rattus norvegicus, UniProt P16638); test: Inhibition against ATP-citrate lyase in liver; type: tissue-based
T1 sequence (P16638 whole entry): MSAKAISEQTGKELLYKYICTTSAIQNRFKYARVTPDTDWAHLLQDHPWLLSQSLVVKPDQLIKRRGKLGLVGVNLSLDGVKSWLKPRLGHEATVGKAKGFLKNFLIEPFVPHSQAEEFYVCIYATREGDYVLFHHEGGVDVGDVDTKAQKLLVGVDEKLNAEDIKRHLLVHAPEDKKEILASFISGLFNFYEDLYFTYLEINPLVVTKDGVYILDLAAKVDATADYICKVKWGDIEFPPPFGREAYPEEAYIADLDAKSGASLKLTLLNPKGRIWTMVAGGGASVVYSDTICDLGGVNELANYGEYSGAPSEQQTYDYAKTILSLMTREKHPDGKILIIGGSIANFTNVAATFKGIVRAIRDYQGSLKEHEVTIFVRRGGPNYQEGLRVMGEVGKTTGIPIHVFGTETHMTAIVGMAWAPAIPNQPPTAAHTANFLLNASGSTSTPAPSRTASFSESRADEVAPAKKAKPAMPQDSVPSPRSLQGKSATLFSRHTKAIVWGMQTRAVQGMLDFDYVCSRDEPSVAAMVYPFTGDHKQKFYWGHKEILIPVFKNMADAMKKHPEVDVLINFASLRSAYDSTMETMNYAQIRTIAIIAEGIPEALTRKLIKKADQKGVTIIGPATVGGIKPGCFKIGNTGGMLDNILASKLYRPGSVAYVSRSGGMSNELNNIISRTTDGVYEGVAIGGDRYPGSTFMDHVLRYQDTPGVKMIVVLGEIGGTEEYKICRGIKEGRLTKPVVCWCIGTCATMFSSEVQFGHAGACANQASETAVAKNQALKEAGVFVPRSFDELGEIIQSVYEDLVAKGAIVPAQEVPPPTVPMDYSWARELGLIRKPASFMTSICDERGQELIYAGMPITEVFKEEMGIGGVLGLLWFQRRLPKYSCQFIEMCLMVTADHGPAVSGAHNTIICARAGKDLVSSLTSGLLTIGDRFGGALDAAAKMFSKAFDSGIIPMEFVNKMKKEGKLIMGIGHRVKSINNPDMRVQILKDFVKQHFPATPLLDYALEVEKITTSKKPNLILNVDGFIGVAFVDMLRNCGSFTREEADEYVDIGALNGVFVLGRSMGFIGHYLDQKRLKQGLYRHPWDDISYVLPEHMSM
Procedure, shortened: (§5)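 Liver citrate lyase activity measured across varying concentrations of homologue. Ki (mM) determined from a Dixon plot.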

Rattus norvegicus [25] = organism: Rattus norvegicus; test: Inhibition of lipid synthesis, by incorporation of 3H20 into saponified fatty acids in cultured rat hepatocytes; type: functional; settings: Hepatocyte, read-out: I50
Procedure, shortened: (§6)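 Cultured rat hepatocytes incubated with varying concentrations of homologue. 3H2O incorporation into saponified fatty acids and 3-β-hydroxysterols measured. I50 = concentration (mM) giving 50% inhibition.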

[26] = target: Peroxisomal bifunctional enzyme (Rattus norvegicus) (UniProt P07896); test: Liver peroxisomal enoyl-CoA hydratase activity in rats
Rattus norvegicus [27] = organism: Rattus norvegicus; test: Inhibition of lipid synthesis, by incorporation of 3H20 into 3-beta-hydroxysterols in cultured rat hepatocytes; type: functional; settings: Hepatocyte, read-out: I50; procedure, shortened: as §6
Rattus norvegicus [28] = organism: Rattus norvegicus; test: Percent of hypolipidemic activity in rats by evaluating the plasma cholesterol level at 0.1%(w/w) in diet for three days; type: functional; procedure, shortened: as §2
ATP-citrate synthase [29] = target: T1, ATP-citrate synthase; test: Inhibition against ATP-citrate lyase in rat liver; type: tissue-based; procedure, shortened: as §5
ATP-citrate synthase [30] = target: T1, ATP-citrate synthase; test: Inhibition against ATP-citrate lyase in rat liver.; procedure, shortened: as §5
ATP-citrate synthase [31] = target: T1, ATP-citrate synthase; test: Inhibition against ATP-citrate lyase in liver.; type: tissue-based
Procedure, shortened: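 Liver ATP-citrate lyase activity was followed across varying inhibitor concentrations, and Ki was derived from a Dixon plot. The methods otherwise refer to an earlier report.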

Chain of Enoyl-CoA hydratase (Rattus norvegicus) (P07896 whole entry): as the sequence (P07896 whole entry, looked up) above

Compound	Activity (uM min-1 mg-1) [19]	Activity (uM min-1 mg-1) [26]	Activity (Rattus norvegicus [16]) [%]	residual activity (Rattus norvegicus [18]) [%]	Incorporation (Rattus norvegicus [20]) [%]	Activity (mg) (Rattus norvegicus [21]) [%]	Hypolipidemic activity (Rattus norvegicus [22]) [%]	Fatty acid synthesis (% of untreated control) (Rattus norvegicus [23]) [%]	IC50 (Rattus norvegicus [25]) [µM]	IC50 (Rattus norvegicus [27]) [µM]	also measured
O=C(O)CC(CCCCCCCCCCC(CC(=O)O)(c1ccccc1)c1ccccc1)(c1ccccc1)c1ccccc1											Activity (nmol/mg.of protein. min) (nmol/mg protein/min) [1]: 4.8; Activity (umol/g.of liver 75.min) (Rattus norvegicus [2]): 123 µmol/g liver/75 min; Activity (mg) (Rattus norvegicus [3]): 131%; Activity (mg) (Rattus norvegicus [4]): 58%; Activity (mg) (Rattus norvegicus [5]): 70.5%; Activity (nmol/mg.of protein. min) (nmol/mg protein/min) [6]: 7.2; Activity (umol/g.of liver 75.min) (Rattus norvegicus [7]): 3.4 µmol/g liver/75 min; Activity (umol/g.of liver 75.min) (Rattus norvegicus [8]): 118 µmol/g liver/75 min; Activity (umol/mg.of protein. min) (µmol/mg protein/min) [9]: 0.45; Activity (mg) (Rattus norvegicus [10]): 127%; Activity (nmol/mg.of protein. min) (nmol/mg protein/min) [11]: 4.4; Activity (mg) (Rattus norvegicus [12]): 101%; Activity (umol/g.of liver 75.min) (Rattus norvegicus [13]): 4.3 µmol/g liver/75 min; Activity (mg) (Rattus norvegicus [14]): 70%; Activity (umol/g.of liver 75.min) (Rattus norvegicus [15]): 3.9 µmol/g liver/75 min
CC(C)(CCCCCCCCCCCC(C)(C)CC(=O)O)CC(=O)O						73	113				
CC(C)(C/C=C\c1ccc(/C=C\CC(C)(C)CC(=O)O)cc1)CC(=O)O	4.5		98	72	97						Activity (Rattus norvegicus [28]): 47%
CC(C)(CCCCCCCCC(C)(C)CC(=O)O)CC(=O)O		16.3				70	126	66	100	100	Ki (ATP-citrate synthase [30]): 56 µM
CC(C)(C/C=C/c1ccc(/C=C/CC(C)(C)CC(=O)O)cc1)CC(=O)O	18.6		41	57	57						Activity (Rattus norvegicus [28]): 28%
CC(C)(CCCCCCCCCC(C)(C)CC(=O)O)CC(=O)O						72	112				
CC(C)(CCCCCCCCCCCCCCCCC(C)(C)CC(=O)O)CC(=O)O		3.5						158	400	400	Ki (ATP-citrate synthase [24]): 320 µM
CC(C)(CCCCCCCCCCC(C)(C)CC(=O)O)CC(=O)O	10.7	31	49	48	40	58	111	29	80	80	Plasma cholesterol (Rattus norvegicus [17]): 32 mg %; Ki (ATP-citrate synthase [31]): 16 µM
CC(C)(CCCCCCCCCCCCC(C)(C)CC(=O)O)CC(=O)O		17.5				73	130	48	150	150	Ki (ATP-citrate synthase [24]): 46 µM

More lines, main results first:

Activity (uM min-1 mg-1) [19]	Activity (uM min-1 mg-1) [26]	Compound	Activity (Rattus norvegicus [16]) [%]	residual activity (Rattus norvegicus [18]) [%]	Incorporation (Rattus norvegicus [20]) [%]	Activity (mg) (Rattus norvegicus [21]) [%]	Hypolipidemic activity (Rattus norvegicus [22]) [%]	Fatty acid synthesis (% of untreated control) (Rattus norvegicus [23]) [%]	IC50 (Rattus norvegicus [25]) [µM]	IC50 (Rattus norvegicus [27]) [µM]	also measured
14		CC(C)(CCCC1CCC(CCCC(C)(C)CC(=O)O)CC1)CC(=O)O (stereo not given)	63	79	71						Plasma cholesterol (Rattus norvegicus [17]): 42 mg %
	5	CC(C)(CCCCCCCCCCCCCCC(C)(C)CC(=O)O)CC(=O)O						113	300	300	Ki (ATP-citrate synthase [24]): 260 µM
12		CC(C)(CCCc1ccc(CCCC(C)(C)CC(=O)O)cc1)CC(=O)O	84	63	65						Activity (Rattus norvegicus [28]): 36%
	7.5	CC(C)(CCCCCCC(C)(C)CC(=O)O)CC(=O)O						80	300	200	Ki (ATP-citrate synthase [29]): 310 µM
10.5		CC(C)(C/C=C\c1ccc(/C=C/CC(C)(C)CC(=O)O)cc1)CC(=O)O	25	50	37						Activity (Rattus norvegicus [28]): 37%
